Results pooled from the literature.
Lines come from different studies, so protocols differ.
ALPI: Intestinal-type alkaline phosphatase (ALPI, Bos taurus, UniProt P19111)
Maob: Amine oxidase [flavin-containing] B (Maob, Rattus norvegicus, UniProt P19643)
NMUR1: Neuromedin-U receptor 1 (NMUR1, Homo sapiens, UniProt Q9HB89)
GRM2: Metabotropic glutamate receptor 2 (GRM2, Homo sapiens, UniProt Q14416)
LCK: Tyrosine-protein kinase Lck (LCK, Homo sapiens, UniProt P06239)
RET: Proto-oncogene tyrosine-protein kinase receptor Ret (RET, Homo sapiens, UniProt P07949)
EPHX2: Bifunctional epoxide hydrolase 2 (EPHX2, Homo sapiens, UniProt P34913)
MAP2K4: Dual specificity mitogen-activated protein kinase kinase 4 (MAP2K4, Homo sapiens, UniProt P45985)

Compound | target | observed | action | method | pH | IC50 [nM]
CCCCCCCCN1CC2=C(C1=O)C(c1ccccc1O)NC(=O)N2 (stereo not shown) | ALPI | enzyme activity | inhibitor | absorbance |  | 8710
CC(=NN=C1CS(=O)(=O)N(C)c2ccccc21)c1cccs1 | Maob | enzyme activity | inhibitor | fluorescence |  | 1980
CC(C)C[C@H](NC(=O)[C@H](Cc1ccccc1)NC(=O)[C@H](Cc1ccc(O)cc1)NC(=O)CNC(=O)[C@H](CCCNC(=N)N)NC(=O)[C@H](CO)NC(=O)[C@H](CCC(N)=O)NC(=O)[C@H](CO)NC(=O)[C@H](C)NC(=O)[C@H](Cc1ccccc1)NC(=O)[C@@H]1CCCN1C(=O)[C@H](CO)NC(=O)[C@H](CCC(N)=O)NC(=O)[C@H](Cc1ccccc1)NC(=O)[C@H](CCC(=O)O)NC(=O)[C@H](CCC(=O)O)NC(=O)[C@H](CC(=O)O)NC(=O)[C@@H](NC(=O)[C@H](CCCNC(=N)N)NC(=O)[C@@H](N)Cc1ccccc1)C(C)C)C(=O)N[C@@H](Cc1ccccc1)C(=O)N[C@@H](CCCNC(=N)N)C(=O)N1CCC[C@H]1C(=O)N[C@@H](CCCNC(=N)N)C(=O)N[C@@H](CC(N)=O)C(N)=O | NMUR1 | ligand displacement |  | radioligand |  | 0.107
CCCCCCCCN1CC2=C(C1=O)C(c1ccc(O)cc1)NC(=O)N2 (stereo not shown) | ALPI | enzyme activity | inhibitor | absorbance |  | 8230
Cn1ccc(COc2cnc(C(N)=O)cc2-c2ccc(F)cc2)n1 | GRM2 | ion flux | antagonist |  |  | 58
O=C1N=C(Nc2ccccc2)S/C1=C\c1ccccc1OCc1cn(Cc2ccccc2Br)nn1 | Aldo-keto reductase family 1 member B1 (AKR1B1, Homo sapiens, UniProt P15121) | enzyme activity | inhibitor | absorbance | pH 6.2 | 37000
O=C1NC2=C(C(=O)N(c3ccc(Cl)cc3)C2)C(c2ccccc2O)N1 (stereo not shown) | ALPI | enzyme activity | inhibitor | absorbance |  | 2940
COc1ccc2c(Oc3ccc4c(C(=O)Nc5ccccc5N)cccc4c3)ccnc2c1 | LCK | enzyme activity | inhibitor |  |  | > 500
O=C(Cc1ccc(Nc2ncnc3[nH]ccc23)cc1)Nc1ccc(F)c(Cl)c1 | RET | enzyme activity | inhibitor | mobility shift |  | > 20000
CN1c2ccccc2C(=NN=Cc2cc3ccc(Cl)cc3nc2Cl)CS1(=O)=O | Maob | enzyme activity | inhibitor | fluorescence |  | 1210
CCCC(CNC(=O)Nc1ccccc1F)C1C2CC3CC(C2)CC1C3 (stereo not shown) | EPHX2 | enzyme activity | inhibitor | fluorescence |  | 106
COc1ccc(-c2nsc(NC(=O)[C@@H]3C[C@H]3C)c2C)cc1 | GRM2 | calcium signal | antagonist |  |  | > 12500
COc1ccc(-c2cc(C(N)=O)ncc2OCc2ccc(F)nc2)c(F)c1 | GRM2 | ion flux | antagonist |  |  | 74
Cc1ccc(C(=O)Nc2ccc(Oc3cc4cnn(C)c4cc3-c3cn[nH]c3)c(F)c2)c(=O)n1-c1ccc(F)cc1 | Proto-oncogene tyrosine-protein kinase receptor Ret (RET, Homo sapiens, UniProt P07949, C634W) | phosphorylation in cells | inhibitor | western blot |  | 2000
CCN1CCN(Cc2ccc(NC(=O)Nc3ccc(Oc4cc(NC)ncn4)cc3)cc2C(F)(F)F)CC1 | MAP2K4 | enzyme activity | inhibitor | ADP detection |  | 40000
COc1ccc(-c2cc(C(N)=O)ncc2OCc2noc(C)n2)c(F)c1 | GRM2 | ion flux | antagonist |  |  | 158
COc1ccc(N2CC3=C(C2=O)C(c2ccc(O)cc2)NC(=O)N3)cc1 (stereo not shown) | ALPI | enzyme activity | inhibitor | absorbance |  | 9430
CC(C)CCC[C@@H](C)[C@H]1CC[C@H]2[C@@H]3C[C@@H](NCCc4c[nH]cn4)[C@@]4(O)C[C@@H](O)CC[C@]4(C)[C@H]3CC[C@]12C | EPHX2 | enzyme activity | inhibitor |  |  | > 100000
CC(C)(C)n1nc(-c2cnc3cc(OC4CC4)ccc3c2)c(C(N)=O)c1N | Mitogen-activated protein kinase kinase kinase 10 (MAP3K10, Homo sapiens, UniProt Q02779) | cell-free assay |  |  |  | > 10000

Compound | target | observed | action | method | pH | IC50 [nM]
CNC(=O)c1cc2c(Oc3ccc(NC(=O)C4(C(=O)Nc5ccc(F)cc5)CC4)cc3)ccnc2cc1OC | Tyrosine-protein kinase Lck, phosphorylated (LCK, Homo sapiens, UniProt P06239) | enzyme activity | inhibitor | radiometric |  | 10
O=C(Nc1ccccc1F)NC12CC3CC(CC(C3)C1)C2 | EPHX2 | enzyme activity | inhibitor | fluorescence |  | 3.7
Cc1ccc2cc(C=NN=C3CS(=O)(=O)N(C)c4ccccc43)c(Cl)nc2c1 | Maob | enzyme activity | inhibitor | fluorescence |  | 1050
COc1ccc(N2CC3=C(C2=O)C(c2ccccc2O)NC(=O)N3)cc1 (stereo not shown) | ALPI | enzyme activity | inhibitor | absorbance |  | 4870
CN(C)CC#Cc1ccc2[nH]c3c(c2c1)-c1nc(N)ncc1CCC3 | MAP2K4 | enzyme activity | inhibitor | radiometric |  | > 10000
Cc1cnc(-c2ccc(-c3ccc(NC(=O)Nc4c(F)cc(F)cc4F)cc3F)c3c2C(=O)NC3)[nH]1 | RET | enzyme activity | inhibitor |  |  | 14.8
COc1ccc(-c2cc(C(N)=O)ncc2OCc2ccnc(F)c2)c(F)c1 | GRM2 | ion flux | antagonist |  |  | 46
CCC(C)(O)C(=O)N1CCC(NC(=O)Nc2ccc(OC(F)(F)F)c(F)c2)CC1 (stereo not shown) | EPHX2 | enzyme activity | inhibitor |  |  | 0.09
CN1CCN(c2ccc(Nc3ncc4cc(C#N)c(=O)n(C5CCCC5)c4n3)cc2)CC1 | MAP/microtubule affinity-regulating kinase 4 (MARK4, Homo sapiens, UniProt Q96L34) | enzyme activity | inhibitor |  |  | 403
COc1ccc(-c2cc(C(N)=O)ncc2OCc2ccn(C)n2)c(F)c1 | GRM2 | ion flux | antagonist |  |  | 21
COc1cc2nccc(Oc3ccc(NC(=O)c4cc5c(n(-c6ccccc6)c4=O)CCCC5=O)nc3)c2cc1OC | LCK | enzyme activity in cells | inhibitor | ATP luminescence |  | > 100
O=C(Nc1ccccc1)NC12CC3CC(CC(C3)C1)C2 | EPHX2 | enzyme activity | inhibitor | fluorescence |  | 16.5
CC(C)C[C@H](NC(=O)[C@H](Cc1ccccc1)NC(=O)[C@@H](N)Cc1ccc(O)cc1)C(=O)N[C@@H](Cc1ccccc1)C(=O)N[C@@H](CCCNC(=N)N)C(=O)N1CCC[C@H]1C(=O)N[C@@H](CCCNC(=N)N)C(=O)N[C@@H](CC(N)=O)C(N)=O | NMUR1 | ligand displacement |  | radioligand |  | 0.661
CC(=NN=C1CS(=O)(=O)N(C)c2ccccc21)c1ccc([N+](=O)[O-])s1 | Maob | enzyme activity | inhibitor | fluorescence |  | 1250
O=C1NC2=C(C(=O)N(Cc3ccc(Cl)cc3)C2)C(c2ccc(O)cc2)N1 (stereo not shown) | ALPI | enzyme activity | inhibitor | absorbance |  | 5350
CC(=NN=C1CS(=O)(=O)N(C)c2ccccc21)c1sccc1C | Maob | enzyme activity | inhibitor | fluorescence |  | 2380
COc1ccc(-c2cc(C(N)=O)ncc2OCc2ccnc(OC)c2)c(F)c1 | GRM2 | ion flux | antagonist |  |  | 135
O=C(CCCCCCCCc1ccc(O)c(O)c1)c1c(O)cccc1O | EPHX2 | enzyme activity | inhibitor | fluorescence |  | 25900
